In ChEMBL document CHEMBL3632582, “Aspertetranones A-D, Putative Meroterpenoids from the Marine Algal-Associated Fungus Aspergillus sp. ZL0-1b14” (J Nat Prod, 2015) one finds inhibition and Activity data, which are given here for four molecules.

Active and inactive are the calls of the source. No cut-off for these calls is given here. Bounds are passed on as bounds.

The test system of series [1] is RAW264.7. Kind of series: Antiinflammatory activity in mouse RAW264.7 cells assessed as inhibition of LPS-induced IL-1beta production at 40 uM preincubated 2 hrs before LPS stimulation measured after 22 hrs by ELISA. The class given is functional. In outline:
(§1)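 RAW 264.7 macrophages were pretreated for 2 h with compound across 0–80 μM, with hydrocortisone (20 μM) as control. LPS was then added for a further 22 h. IL-6 or IL-1β in the culture medium was quantified by ELISA.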
For orientation: In an ELISA, binding on a coated surface is turned into a signal by an enzyme label.

The test system of series [2] is RAW264.7. The experiment in a line: Antiinflammatory activity in mouse RAW264.7 cells assessed as inhibition of LPS-induced IL-6 production preincubated 2 hrs before LPS stimulation measured after 22 hrs by ELISA. In kind it is functional, cell-based. In outline: as §1
Series [3] deals with RAW264.7. The experiment in a line: Antiinflammatory activity in mouse RAW264.7 cells assessed as inhibition of LPS-induced IL-6 production at 40 uM preincubated 2 hrs before LPS stimulation measured after 22 hrs by ELISA. The class given is functional. In outline: as §1
The subject of series [4] is RAW264.7. The experiment in a line: Cytotoxicity against mouse RAW264.7 cells assessed as cell viability at 10 to 100 uM after 24 hrs by MTS assay. The class given is cell-based. The following applies: raw264.7, 24 h. In outline:
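RAW264.7 cells were seeded at 2 × 10^6 cells per well and grown to 80% confluency. They were then exposed to compound over a 10–100 μM gradient for 24 h, and viability was read colorimetrically by MTS.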
For orientation: Tetrazolium dyes change colour on reduction, which living cells bring about.

Series [5] concerns RAW264.7. The experiment in a line: Antiinflammatory activity in mouse RAW264.7 cells assessed as inhibition of LPS-induced IL-1beta production preincubated 2 hrs before LPS stimulation measured after 22 hrs by ELISA. The class given is functional, cell-based. In outline:
as §1

In series [6] the test system is RAW264.7. The experiment in a line: Antiinflammatory activity in mouse RAW264.7 cells assessed as inhibition of LPS-induced nitric oxide production at 33.3 uM preincubated 2 hrs before LPS stimulation measured after 22 hrs. The class given is functional.
In series [7] the test system is RAW264.7. Kind of series: Antiinflammatory activity in mouse RAW264.7 cells assessed as inhibition of LPS-induced TNFalpha production at 33.3 uM preincubated 2 hrs before LPS stimulation measured after 22 hrs by ELISA. The class given is functional.

For the molecule `Cc1oc(=O)c2c(c1C)O[C@@]1(C)[C@H](C2=O)[C@@H](C)[C@]2(O)CC(=O)C(C)(C)C(=O)[C@@]2(O)[C@H]1O`, the values for the inhibition at 40 µM in the series on RAW264.7 [1] and with RAW264.7 [3] were 42% and 43%, respectively. The inhibition entry with RAW264.7 [2] and with RAW264.7 [5] was “Dose-dependent effect” throughout. Also, in the series on RAW264.7 [4], the Activity result is given as “Non-toxic”. Further, the inhibition at 33.3 µM in the series on RAW264.7 [6] and in the series with RAW264.7 [7] was below 35% throughout.
As to `Cc1oc(=O)c2c(c1C)O[C@@]1(C)[C@@H]([C@@H](C)[C@]3(O)CC(=O)C(C)(C)C(=O)[C@@]3(O)[C@H]1O)[C@H]2O`, the inhibition (usually the change of the read-out against control, counted positive when it falls) at 40 µM came out at 47% with RAW264.7 [1] and 69% in the series with RAW264.7 [3]. In addition, the inhibition result with RAW264.7 [2] and with RAW264.7 [5] was “Dose-dependent effect” in each case. Further, in the series with RAW264.7 [4], the Activity result is recorded as “Non-toxic”. In addition, the inhibition at 33.3 µM in the series on RAW264.7 [6] and in the series on RAW264.7 [7] was below 35% each time.
As for `Cc1oc(=O)c2c(c1C)O[C@@]1(C)[C@H](C2)[C@@H](C)[C@]2(O)CC(=O)C(C)(C)C(=O)[C@@]2(O)[C@H]1O`, the inhibition entry with RAW264.7 [2] and with RAW264.7 [5] was “inactive” throughout. In addition, in the series on RAW264.7 [4], the Activity entry is listed as “Non-toxic”. Also, the inhibition at 33.3 µM with RAW264.7 [6] and in the series on RAW264.7 [7] was below 35% in each case.
As for `Cc1cc2c(c(=O)o1)C(=O)[C@@H]1[C@@H](C)[C@]3(O)CC(=O)C(C)(C)C(=O)[C@@]3(O)[C@@H](O)[C@@]1(C)O2`, the inhibition entry in the series with RAW264.7 [2] and in the series on RAW264.7 [5] was “inactive” each time. In addition, the Activity entry with RAW264.7 [4] is “Non-toxic”. Also, the inhibition at 33.3 µM in the series on RAW264.7 [6] and in the series on RAW264.7 [7] was below 35% each time.
